Data from ChEMBL document CHEMBL3739379, “Anti-Candida activity and cytotoxicity of a large library of new N-substituted-1,3-thiazolidin-4-one derivatives” (Eur J Med Chem, 2016).
In brackets after ≈: the same amount, converted by molar mass.

test system: Staphylococcus aureus; experiment: Antibacterial activity against Staphylococcus aureus after 18 to 22 hrs by broth microdilution method; assay type: functional; details: not given
Outline: (§1)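 Broth microdilution per NCCLS in Mueller-Hinton II broth; isolates subcultured for purity. Compounds dissolved in DMSO, serial dilutions 256 to 0.5 µg/mL; inoculum 10^5/mL. Controls: organism without compound, medium only. Incubation 18 to 22 h at 35 °C. MIC is the lowest concentration giving complete growth inhibition, read by unaided eye.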

How did the MIC turn out when `C/C(=N\N=C1/SCC(=O)N1Cc1ccc([N+](=O)[O-])cc1)C1CCCCC1` was run?
Its MIC is greater than 256 µg/mL.

`O=C1c2ccccc2C(=O)N1CN1C(=O)CS/C1=N\N=C\c1cccnc1` was tested. Which MIC did it give?
The MIC was greater than 256 µg/mL.

For `O=C1CS/C(=N\N=C\c2ccc3c(c2)OCO3)N1Cc1ccc([N+](=O)[O-])cc1`, which MIC is on record?
The MIC was greater than 256 µg/mL.

How did the MIC turn out when `CC1CCCC/C1=N\N=C1/SCC(=O)N1CN1C(=O)c2ccccc2C1=O` (stereo unspecified) was run?
The MIC was greater than 256 µg/mL.

test system: Staphylococcus warneri; experiment: Antibacterial activity against Staphylococcus warneri after 18 to 22 hrs by broth microdilution method; assay type: functional; details: not given; outline: as §1

For `C/C(=N\N=C1/SCC(=O)N1Cc1ccc([N+](=O)[O-])cc1)C1CCCCC1`, which MIC is on record?
Its MIC is greater than 256 µg/mL.

With `O=C1c2ccccc2C(=O)N1CN1C(=O)CS/C1=N\N=C\c1cccnc1` as the compound, how does the MIC read?
The MIC was greater than 256 µg/mL.

With `O=C1CS/C(=N\N=C\c2ccc3c(c2)OCO3)N1Cc1ccc([N+](=O)[O-])cc1` as the compound, how does the MIC read?
The MIC was greater than 256 µg/mL.

How did the MIC turn out when `CC1CCCC/C1=N\N=C1/SCC(=O)N1CN1C(=O)c2ccccc2C1=O` (stereo unspecified) was run?
The MIC was greater than 256 µg/mL.

test system: Enterococcus faecalis; experiment: Antibacterial activity against […] faecalis after 18 to 22 hrs by broth microdilution method; assay type: functional; details: not given; outline: as §1

How did the MIC turn out when `C/C(=N\N=C1/SCC(=O)N1Cc1ccc([N+](=O)[O-])cc1)C1CCCCC1` was run?
The MIC was greater than 256 µg/mL.

For `O=C1c2ccccc2C(=O)N1CN1C(=O)CS/C1=N\N=C\c1cccnc1`, which MIC is on record?
Its MIC is greater than 256 µg/mL.

How did the MIC turn out when `O=C1CS/C(=N\N=C\c2ccc3c(c2)OCO3)N1Cc1ccc([N+](=O)[O-])cc1` was run?
Its MIC is greater than 256 µg/mL.

Which MIC does the source give for `CC1CCCC/C1=N\N=C1/SCC(=O)N1CN1C(=O)c2ccccc2C1=O` (stereo unspecified) here?
Its MIC is greater than 256 µg/mL.

test system: Staphylococcus haemolyticus; experiment: Antibacterial activity against Staphylococcus haemolyticus after 18 to 22 hrs by broth microdilution method; assay type: functional; details: not given; outline: as §1

For `C/C(=N\N=C1/SCC(=O)N1Cc1ccc([N+](=O)[O-])cc1)C1CCCCC1`, which MIC is on record?
Its MIC is greater than 256 µg/mL.

With `O=C1c2ccccc2C(=O)N1CN1C(=O)CS/C1=N\N=C\c1cccnc1` as the compound, how does the MIC read?
The MIC was greater than 256 µg/mL.

`O=C1CS/C(=N\N=C\c2ccc3c(c2)OCO3)N1Cc1ccc([N+](=O)[O-])cc1` was tested. Which MIC did it give?
Its MIC is greater than 256 µg/mL.

With `CC1CCCC/C1=N\N=C1/SCC(=O)N1CN1C(=O)c2ccccc2C1=O` (stereo unspecified) as the compound, how does the MIC read?
The MIC was greater than 256 µg/mL.

test system: Escherichia coli; experiment: Antibacterial activity against Escherichia coli at after 18 to 22 hrs by broth microdilution method; assay type: functional; details: not given; outline: as §1

`C/C(=N\N=C1/SCC(=O)N1Cc1ccc([N+](=O)[O-])cc1)C1CCCCC1` was tested. Which MIC did it give?
Its MIC is greater than 256 µg/mL.

With `O=C1c2ccccc2C(=O)N1CN1C(=O)CS/C1=N\N=C\c1cccnc1` as the compound, how does the MIC read?
Its MIC is greater than 256 µg/mL.

For `O=C1CS/C(=N\N=C\c2ccc3c(c2)OCO3)N1Cc1ccc([N+](=O)[O-])cc1`, which MIC is on record?
The MIC was greater than 256 µg/mL.

How did the MIC turn out when `CC1CCCC/C1=N\N=C1/SCC(=O)N1CN1C(=O)c2ccccc2C1=O` (stereo unspecified) was run?
Its MIC is greater than 256 µg/mL.

test system: Proteus mirabilis; experiment: Antibacterial activity against Proteus mirabilis after 18 to 22 hrs by broth microdilution method; assay type: functional; details: not given; outline: as §1

`C/C(=N\N=C1/SCC(=O)N1Cc1ccc([N+](=O)[O-])cc1)C1CCCCC1` was tested. Which MIC did it give?
The MIC was greater than 256 µg/mL.

Which MIC does the source give for `O=C1c2ccccc2C(=O)N1CN1C(=O)CS/C1=N\N=C\c1cccnc1` here?
Its MIC is greater than 256 µg/mL.

How did the MIC turn out when `O=C1CS/C(=N\N=C\c2ccc3c(c2)OCO3)N1Cc1ccc([N+](=O)[O-])cc1` was run?
The MIC was greater than 256 µg/mL.

With `CC1CCCC/C1=N\N=C1/SCC(=O)N1CN1C(=O)c2ccccc2C1=O` (stereo unspecified) as the compound, how does the MIC read?
The MIC was greater than 256 µg/mL.

test system: Enterobacter sp.; experiment: Antibacterial activity against Enterobacter sp. after 18 to 22 hrs by broth microdilution method; assay type: functional; details: not given; outline: as §1

With `C/C(=N\N=C1/SCC(=O)N1Cc1ccc([N+](=O)[O-])cc1)C1CCCCC1` as the compound, how does the MIC read?
The MIC was greater than 256 µg/mL.

For `O=C1c2ccccc2C(=O)N1CN1C(=O)CS/C1=N\N=C\c1cccnc1`, which MIC is on record?
Its MIC is greater than 256 µg/mL.

For `O=C1CS/C(=N\N=C\c2ccc3c(c2)OCO3)N1Cc1ccc([N+](=O)[O-])cc1`, which MIC is on record?
Its MIC is greater than 256 µg/mL.

How did the MIC turn out when `CC1CCCC/C1=N\N=C1/SCC(=O)N1CN1C(=O)c2ccccc2C1=O` (stereo unspecified) was run?
The MIC was greater than 256 µg/mL.

test system: Klebsiella oxytoca; experiment: Antibacterial activity against Klebsiella oxytoca after 18 to 22 hrs by broth microdilution method; assay type: functional; details: not given; outline: as §1

For `C/C(=N\N=C1/SCC(=O)N1Cc1ccc([N+](=O)[O-])cc1)C1CCCCC1`, which MIC is on record?
Its MIC is greater than 256 µg/mL.

Which MIC does the source give for `O=C1c2ccccc2C(=O)N1CN1C(=O)CS/C1=N\N=C\c1cccnc1` here?
The MIC was greater than 256 µg/mL.

With `O=C1CS/C(=N\N=C\c2ccc3c(c2)OCO3)N1Cc1ccc([N+](=O)[O-])cc1` as the compound, how does the MIC read?
Its MIC is greater than 256 µg/mL.

For `CC1CCCC/C1=N\N=C1/SCC(=O)N1CN1C(=O)c2ccccc2C1=O` (stereo unspecified), which MIC is on record?
Its MIC is greater than 256 µg/mL.

test system: Candida albicans; experiment: Antifungal activity against Candida albicans clinical isolate after 24 hrs by sabouraud dextrose broth based microdilution method; assay type: functional; details: not given
Outline: (§2)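 Clinical isolates identified by conventional methods and subcultured for purity. Broth microdilution per NCCLS in Sabouraud dextrose broth; compounds dissolved in DMSO and serially diluted; inoculum 10^3/mL. Controls: fungi without compound, medium only. Incubated 24 h at 37 °C. MIC is the lowest concentration with complete growth inhibition by unaided eye. Values are geometric means over isolates per species.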

How did the MIC turn out when `C/C(=N\N=C1/SCC(=O)N1Cc1ccc([N+](=O)[O-])cc1)C1CCCCC1` was run?
Its MIC is 4 µg/mL (≈ 10.7 µM).

With `O=C1c2ccccc2C(=O)N1CN1C(=O)CS/C1=N\N=C\c1cccnc1` as the compound, how does the MIC read?
The MIC was 256 µg/mL (≈ 675 µM).

With `O=C1CS/C(=N\N=C\c2ccc3c(c2)OCO3)N1Cc1ccc([N+](=O)[O-])cc1` as the compound, how does the MIC read?
The MIC was 256 µg/mL (≈ 643 µM).

With `CC1CCCC/C1=N\N=C1/SCC(=O)N1CN1C(=O)c2ccccc2C1=O` (stereo unspecified) as the compound, how does the MIC read?
The MIC was 4 µg/mL (≈ 10.4 µM).

test system: Nakaseomyces glabratus; experiment: Antifungal activity against Candida glabrata clinical isolate after 24 hrs by sabouraud dextrose broth based microdilution method; assay type: functional; details: not given; outline: as §2

`C/C(=N\N=C1/SCC(=O)N1Cc1ccc([N+](=O)[O-])cc1)C1CCCCC1` was tested. Which MIC did it give?
Its MIC is 16 µg/mL (≈ 42.7 µM).

`O=C1c2ccccc2C(=O)N1CN1C(=O)CS/C1=N\N=C\c1cccnc1` was tested. Which MIC did it give?
Its MIC is 8 µg/mL (≈ 21.1 µM).

How did the MIC turn out when `O=C1CS/C(=N\N=C\c2ccc3c(c2)OCO3)N1Cc1ccc([N+](=O)[O-])cc1` was run?
Its MIC is 32 µg/mL (≈ 80.3 µM).

How did the MIC turn out when `CC1CCCC/C1=N\N=C1/SCC(=O)N1CN1C(=O)c2ccccc2C1=O` (stereo unspecified) was run?
The MIC was 8 µg/mL (≈ 20.8 µM).

test system: Candida tropicalis; experiment: Antifungal activity against Candida tropicalis clinical isolate after 24 hrs by sabouraud dextrose broth based microdilution method; assay type: functional; details: not given; outline: as §2

`C/C(=N\N=C1/SCC(=O)N1Cc1ccc([N+](=O)[O-])cc1)C1CCCCC1` was tested. Which MIC did it give?
Its MIC is 32 µg/mL (≈ 85.5 µM).

Which MIC does the source give for `O=C1c2ccccc2C(=O)N1CN1C(=O)CS/C1=N\N=C\c1cccnc1` here?
The MIC was 16 µg/mL (≈ 42.2 µM).

With `O=C1CS/C(=N\N=C\c2ccc3c(c2)OCO3)N1Cc1ccc([N+](=O)[O-])cc1` as the compound, how does the MIC read?
The MIC was 16 µg/mL (≈ 40.2 µM).

With `CC1CCCC/C1=N\N=C1/SCC(=O)N1CN1C(=O)c2ccccc2C1=O` (stereo unspecified) as the compound, how does the MIC read?
The MIC was 2 µg/mL (≈ 5.2 µM).

test system: Pichia kudriavzevii; experiment: Antifungal activity against Candida krusei clinical isolate after 24 hrs by sabouraud dextrose broth based microdilution method; assay type: functional; details: not given; outline: as §2

`C/C(=N\N=C1/SCC(=O)N1Cc1ccc([N+](=O)[O-])cc1)C1CCCCC1` was tested. Which MIC did it give?
The MIC was 2 µg/mL (≈ 5.34 µM).

How did the MIC turn out when `O=C1c2ccccc2C(=O)N1CN1C(=O)CS/C1=N\N=C\c1cccnc1` was run?
Its MIC is 8 µg/mL (≈ 21.1 µM).

`O=C1CS/C(=N\N=C\c2ccc3c(c2)OCO3)N1Cc1ccc([N+](=O)[O-])cc1` was tested. Which MIC did it give?
The MIC was 8 µg/mL (≈ 20.1 µM).

Which MIC does the source give for `CC1CCCC/C1=N\N=C1/SCC(=O)N1CN1C(=O)c2ccccc2C1=O` (stereo unspecified) here?
The MIC was 16 µg/mL (≈ 41.6 µM).

test system: Candida parapsilosis; experiment: Antifungal activity against Candida parapsilosis clinical isolate after 24 hrs by sabouraud dextrose broth based microdilution method; assay type: functional; details: Lodderomyces parapsilosis; outline: as §2

How did the MIC turn out when `C/C(=N\N=C1/SCC(=O)N1Cc1ccc([N+](=O)[O-])cc1)C1CCCCC1` was run?
Its MIC is 32 µg/mL (≈ 85.5 µM).

For `O=C1c2ccccc2C(=O)N1CN1C(=O)CS/C1=N\N=C\c1cccnc1`, which MIC is on record?
Its MIC is 16 µg/mL (≈ 42.2 µM).

With `O=C1CS/C(=N\N=C\c2ccc3c(c2)OCO3)N1Cc1ccc([N+](=O)[O-])cc1` as the compound, how does the MIC read?
The MIC was 16 µg/mL (≈ 40.2 µM).

With `CC1CCCC/C1=N\N=C1/SCC(=O)N1CN1C(=O)c2ccccc2C1=O` (stereo unspecified) as the compound, how does the MIC read?
Its MIC is 16 µg/mL (≈ 41.6 µM).

test system: [Candida] sake; experiment: Antifungal activity against Candida sake clinical isolate after 24 hrs by sabouraud dextrose broth based microdilution method; assay type: functional; details: Fermentozyma sake; outline: as §2

How did the MIC turn out when `C/C(=N\N=C1/SCC(=O)N1Cc1ccc([N+](=O)[O-])cc1)C1CCCCC1` was run?
Its MIC is 32 µg/mL (≈ 85.5 µM).

How did the MIC turn out when `O=C1c2ccccc2C(=O)N1CN1C(=O)CS/C1=N\N=C\c1cccnc1` was run?
Its MIC is 32 µg/mL (≈ 84.3 µM).

With `O=C1CS/C(=N\N=C\c2ccc3c(c2)OCO3)N1Cc1ccc([N+](=O)[O-])cc1` as the compound, how does the MIC read?
Its MIC is 16 µg/mL (≈ 40.2 µM).

Which MIC does the source give for `CC1CCCC/C1=N\N=C1/SCC(=O)N1CN1C(=O)c2ccccc2C1=O` (stereo unspecified) here?
The MIC was 2 µg/mL (≈ 5.2 µM).
